Measurements collected from several papers.
Lines come from different studies, so protocols differ.
SP140: SP140 (Homo sapiens, UniProt Q13342)
ANKK1: Ankyrin repeat and protein kinase domain-containing protein 1 (ANKK1, Homo sapiens, UniProt Q8NFD2)

Structure (SMILES)	target	assay	test system	setting	endpoint	result
Cc1ccc(S(=O)(=O)Nc2ccc(-n3nc(C(F)(F)F)cc3C(F)(F)F)cc2)cc1	Calcium release-activated calcium channel protein 1 (Rattus norvegicus, UniProt Q5M848)	ion current, inhibitor, patch clamp	RBL-2H3	3 µM	remaining activity	60%
Oc1ccc(-c2nc(-c3ccncc3)c(-c3ccc(F)cc3)[nH]2)cc1	SP140	thermal stability, DSF	–	10 µM	ΔTm	0.36 °C
CN(C)C1CCN(CC#Cc2nn(C3CCCC3)c3nc(NCc4ccccc4)ncc23)C1 (stereo not shown)	Proto-oncogene tyrosine-protein kinase Src (SRC, Homo sapiens, UniProt P12931)	enzyme activity, inhibitor, FRET	–	0.1 µM	inhibition	-1%
Cc1cnc(Nc2ccc(OCCN3CCCC3)cc2)nc1Nc1cccc(S(=O)(=O)NC(C)(C)C)c1	SP140	thermal stability, DSF	–	10 µM	ΔTm	-0.01 °C
Oc1c(Br)cc(Oc2ccc(Br)cc2Br)cc1Br	Sulfotransferase 1E1 (SULT1E1, Homo sapiens, UniProt P49888)	enzyme activity, substrate	–	–	Km	4.23 µM
OCc1cc(C(O)CNCCCCCCOCCCCc2ccccc2)ccc1O (stereo not shown)	C-X-C chemokine receptor type 4 (CXCR4, Homo sapiens, UniProt P61073)	calcium signal, antagonist	U87.CD4.CXCR4	0.8 µM	inhibition	9%
Cc1ccc(C(=O)Nc2ccc(CN3CCN(C)CC3)c(C(F)(F)F)c2)cc1C#Cc1cnc2cccnn12	ANKK1	cell-free assay	–	23.5 nM	remaining signal	56%
Cc1cc2c(cc1N1C(=O)c3cccc4c(Cl)ccc(c34)C1=O)n(C)c(=O)n2C	SP140	thermal stability, DSF	–	10 µM	ΔTm	-0.9 °C
CCCOc1ccc(OC)c(F)c1C(=O)c1ccc(C(=O)N[C@@H]2CNC[C@H]2NC(=O)c2ccc3[nH]ncc3c2)cc1	Serine/threonine-protein kinase Sgk2 (SGK2, Homo sapiens, UniProt Q9HBY8)	enzyme activity, inhibitor	–	0.5 µM	remaining activity	16%
Nc1ncnc2occ(-c3ccc(NC(=O)Nc4cc(C(F)(F)F)ccc4F)cc3)c12	ANKK1	cell-free assay	–	20 µM	remaining signal	3.6%
